ChEMBL document CHEMBL1145471, “Small molecule regulators of autophagy identified by an image-based high-throughput screen” (Proc Natl Acad Sci U S A, 2007)
The source made the active and inactive calls. No cut-off for these calls is given here.

What was measured:
H4 [1] = experiment: Increase in light chain 3-GFP+ autophagosome vesicle number per cell in human H4 cells at 7.0 uM after 24 hrs by high throughput fluorescence microscopy relative to control; format: functional
Method in brief: (§1)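 H4 cells stably expressing LC3-GFP were grown in DMEM with 10% FBS and 2 mM L-glutamine at 37°C, 5% CO2. They were exposed to each compound for 24 h, with DMSO as negative and rapamycin as positive control. Cells were then fixed in 4% paraformaldehyde and stained with 3 μg/ml DAPI. High-throughput fluorescence imaging scored LC3-GFP spot number, size and intensity, expressed relative to DMSO. Mean ± SD of triplicates; experiments repeated three times.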

H4 [2] = experiment: Increase in long-lived protein degradation in human H4 cells after 4 hrs relative to control; format: functional; set-up: concentration or dose not given beside the values
H4 [3] = experiment: Effect on FYVE-RFP+ vesicle intensity per cell in human H4 cells after 4 hrs relative to control; format: functional; set-up: concentration or dose not given beside the values
Method in brief: (§2)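 H4 cells stably expressing FYVE-RFP (H4-FYVE), grown in DMEM with 10% FBS, penicillin/streptomycin and 2 mM L-glutamine at 37°C, 5% CO2, seeded in 96-well plates and exposed to compound. Fixed in 4% paraformaldehyde, nuclei stained with 3 μg/ml DAPI, FYVE-RFP+ vesicles quantified by high-throughput fluorescence microscopy against DMSO control. Triplicate wells, mean ± SD.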

H4 [4] = experiment: Increase in long-lived protein degradation in human H4 cells after 2 hrs relative to control; format: functional; set-up: concentration or dose not given beside the values
H4 [5] = experiment: Increase in light chain 3-GFP+ autophagosome vesicle intensity per cell in human H4 cells at 7.0 uM after 24 hrs by high throughput fluorescence microscopy relative to control; format: functional; method in brief: as §1
H4 [6] = experiment: Increase in long-lived protein degradation in human H4 cells after 24 hrs relative to control; format: functional; set-up: concentration or dose not given beside the values
H4 [7] = experiment: Induction of light chain 3-GFP level in human H4 cells at 7.0 uM after 24 hrs by high throughput fluorescence microscopy relative to control; format: functional
Method in brief: (§3)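 H4 cells stably expressing LC3-GFP, grown in DMEM with 10% FBS, penicillin/streptomycin and 2 mM L-glutamine at 37°C, 5% CO2. Cells were seeded in 96-well plates and exposed to library compounds at 3–12 μM for 24 h, then fixed in 4% paraformaldehyde and stained with 3 μg/ml DAPI. LC3-GFP spot number, size and intensity were measured by high-throughput fluorescence microscopy and expressed relative to DMSO. Triplicates, mean ± SD.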

H4 [8] = experiment: Increase in long-lived protein degradation in human H4 cells after 1 hr relative to control; format: functional; set-up: concentration or dose not given beside the values
H4 [9] = experiment: Effect on FYVE-RFP+ vesicle intensity per cell in human H4 cells after 8 hrs relative to control; format: functional; set-up: concentration or dose not given beside the values; method in brief: as §2
H4 [10] = experiment: Increase in light chain 3-GFP+ autophagosome vesicle area per cell in human H4 cells at 7.0 uM after 24 hrs by high throughput fluorescence microscopy relative to control; format: functional
Method in brief: (§4)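 H4 cells stably expressing LC3-GFP, seeded in 96-well plates and exposed to compound for 24 h; screening concentrations were 3–12 μM, with rapamycin 0.22 μM and bafilomycin A1 0.40 μM. Cells fixed in 4% paraformaldehyde and stained with 3 μg/ml DAPI. Number, size and intensity of LC3-GFP spots measured by high-throughput fluorescence microscopy and expressed as percent of DMSO-treated wells. Rapamycin was the positive control. Triplicate wells, mean ± SD; experiments repeated three times.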

H4 [11] = experiment: Effect on FYVE-RFP+ vesicle intensity per cell in human H4 cells after 2 hrs relative to control; format: functional; set-up: concentration or dose not given beside the values; method in brief: as §2
H4 [12] = experiment: Induction of light chain 3-GFP level in human H4 cells at 5.9 uM after 24 hrs by high throughput fluorescence microscopy relative to control; format: functional; method in brief: as §3
H4 [13] = experiment: Increase in light chain 3-GFP+ autophagosome vesicle number per cell in human H4 cells at 5.9 uM after 24 hrs by high throughput fluorescence microscopy relative to control; format: functional; method in brief: as §1
H4 [14] = experiment: Increase in light chain 3-GFP+ autophagosome vesicle intensity per cell in human H4 cells at 5.9 uM after 24 hrs by high throughput fluorescence microscopy relative to control; format: functional; method in brief: as §1
H4 [15] = experiment: Increase in FYVE-RFP+ vesicle intensity per cell in human H4 cells after 4 hrs relative to control; format: functional; set-up: concentration or dose not given beside the values; method in brief: as §2
H4 [16] = experiment: Increase in FYVE-RFP+ vesicle intensity per cell in human H4 cells after 2 hrs relative to control; format: functional; set-up: concentration or dose not given beside the values; method in brief: as §2
H4 [17] = experiment: Increase in FYVE-RFP+ vesicle intensity per cell in human H4 cells after 8 hrs relative to control; format: functional; set-up: concentration or dose not given beside the values; method in brief: as §2
H4 [18] = experiment: Increase in light chain 3-GFP+ autophagosome vesicle area per cell in human H4 cells at 5.9 uM after 24 hrs by high throughput fluorescence microscopy relative to control; format: functional; method in brief: as §4
H4 [19] = experiment: Increase in ratio of light chain 3 subunit 2 to light chain 3 subunit 1 in human H4 cells at 3.7 uM after 4 hrs by Western blot; format: functional, cell-based
Method in brief: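 H4 cells were treated with each compound for 4 h, then lysed. Lysates were immunoblotted with anti-LC3 antibody, with actin as loading control. LC3II and LC3I bands were compared as an LC3II/LC3I ratio.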

[20] = target: Serine/threonine-protein kinase mTOR (Homo sapiens, UniProt P42345); experiment: Effect on mTOR phosphorylation in human H4 cells at 3.7 uM after 4 hrs; format: cell-based
Method in brief: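 H4 cells exposed to compound for 4 h. Lysates analysed by Western blot with anti-phospho and anti-total mTOR antibodies, with actin as loading control. Rapamycin served as reference.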

H4 [21] = experiment: Reduction of poly(Q) level in human H4 cells expressing EGFP-Q79-HA after 24 hrs; format: functional, cell-based
Method in brief: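 H4 cells were transiently transfected with an EGFP-Q79-HA expression vector. The medium was replaced 6 h after transfection and compounds were added. Poly(Q) was detected with anti-HA antibody.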

H4 [22] = experiment: Increase in light chain 3-GFP+ autophagosome vesicle area per cell in human H4 cells at 3.7 uM after 24 hrs by high throughput fluorescence microscopy relative to control; format: functional; method in brief: as §4
H4 [23] = experiment: Induction of light chain 3-GFP level in human H4 cells at 3.7 uM after 24 hrs by high throughput fluorescence microscopy relative to control; format: functional; method in brief: as §3
H4 [24] = experiment: Increase in light chain 3-GFP+ autophagosome vesicle number per cell in human H4 cells at 3.7 uM after 24 hrs by high throughput fluorescence microscopy relative to control; format: functional; method in brief: as §1
H4 [25] = experiment: Increase in light chain 3-GFP+ autophagosome vesicle intensity per cell in human H4 cells at 3.7 uM after 24 hrs by high throughput fluorescence microscopy relative to control; format: functional; method in brief: as §4
H4 [26] = experiment: Induction of light chain 3-GFP level in human H4 cells at 3.4 uM after 24 hrs by high throughput fluorescence microscopy relative to control; format: functional
Method in brief: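 H4 cells stably expressing LC3-GFP, kept in DMEM/10% FBS at 37°C, 5% CO2, were seeded in 96-well plates and exposed to compound for 24 h. Cells were then fixed in 4% paraformaldehyde and stained with 3 μg/ml DAPI. Automated fluorescence microscopy scored the number, size and intensity of LC3-GFP spots. Values are percent of DMSO wells, in triplicate, mean ± SD. Rapamycin served as positive control.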

H4 [27] = experiment: Increase in light chain 3-GFP+ autophagosome vesicle area per cell in human H4 cells at 3.4 uM after 24 hrs by high throughput fluorescence microscopy relative to control; format: functional
Method in brief: (§5)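 H4 cells stably expressing LC3-GFP, seeded in 96-well plates and exposed to compound for 24 h; fixed in 4% paraformaldehyde, nuclei stained with 3 μg/ml DAPI. Automated fluorescence microscopy scored number, size and intensity of LC3-GFP spots; values expressed relative to DMSO-treated wells, rapamycin positive control. Triplicate wells, mean ± SD; experiments repeated three times.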

H4 [28] = experiment: Increase in light chain 3-GFP+ autophagosome vesicle number per cell in human H4 cells at 3.4 uM after 24 hrs by high throughput fluorescence microscopy relative to control; format: functional; method in brief: as §5
H4 [29] = experiment: Increase in light chain 3-GFP+ autophagosome vesicle intensity per cell in human H4 cells at 3.4 uM after 24 hrs by high throughput fluorescence microscopy relative to control; format: functional; method in brief: as §5

Compound	Activity (H4 [2]) [%]	Activity (H4 [3]) [%]	Activity (H4 [4]) [%]	Activity (H4 [6]) [%]	Activity (H4 [8]) [%]	Activity (H4 [9]) [%]	Activity (H4 [11]) [%]	Activity (H4 [15]) [%]	Activity (H4 [16]) [%]	Activity (H4 [17]) [%]	other results
COC(=O)C1=C(C)NC(C)=C([N+](=O)[O-])C1c1ccccc1C(F)(F)F (configuration not stated)	115.35	57.79	115.5	102.15	104.43	79.7	110.18				Activity (H4 [1]): 146.82%; Activity (H4 [5]): 181.32%; Activity (H4 [7]): 134.45%; Activity (H4 [10]): 165.46%
CN(C)C[C@H](O)Cn1c2ccc(Br)cc2c2cc(Br)ccc21 [WISKOSTATIN]	92.99		90.21	97.71	68.51			240.08	267.9	131.93	Activity (H4 [12]): 96.96%; Activity (H4 [13]): 789.24%; Activity (H4 [14]): 2401.38%; Activity (H4 [18]): 1226.54%
CCCCc1oc2ccccc2c1C(=O)c1cc(I)c(OCCN(CC)CC)c(I)c1 [AMIODARONE]	110.75	89.23	122.42	116.73	101.32	83.45	92.5				Activity (H4 [19]): Active; Activity [20]: inactive; Activity (H4 [21]): Dose-dependent effect; Activity (H4 [22]): 236.64%; Activity (H4 [23]): 138.5%; Activity (H4 [24]): 189.25%; Activity (H4 [25]): 327.25%
CO[C@@H]1C[C@@H](C[C@H]2CC[C@H](C)[C@H]([C@@H](C)C(=O)O)O2)O[C@]2(O[C@](C)([C@H]3CC[C@@](C)([C@@H]4O[C@@H]([C@H]5O[C@@](O)(CO)[C@H](C)C[C@@H]5C)C[C@@H]4C)O3)C[C@H]2C)[C@@H]1C [NIGERICIN]	96.9		88.14	95.98	91.75			145.4	148.43	140.54	Activity (H4 [26]): 106.9%; Activity (H4 [27]): 551.04%; Activity (H4 [28]): 375.67%; Activity (H4 [29]): 747.88%
